How the values were obtained:
[1] = Selectivity index, ratio of EC50 for rat L6 cells to EC50 for Plasmodium falciparum K1; assay type: toxicity, cell-based; details: read-out: Ratio EC50
[2] = target: T1, Deoxyuridine 5'-triphosphate nucleotidohydrolase, mitochondrial (Homo sapiens, UniProt P33316); assay: Inhibition of recombinant human dUTPase expressed in Escherichia coli BL21 (DE3) using dUTP as substrate by spectrophotometric analysis
T1 sequence (P33316 whole entry): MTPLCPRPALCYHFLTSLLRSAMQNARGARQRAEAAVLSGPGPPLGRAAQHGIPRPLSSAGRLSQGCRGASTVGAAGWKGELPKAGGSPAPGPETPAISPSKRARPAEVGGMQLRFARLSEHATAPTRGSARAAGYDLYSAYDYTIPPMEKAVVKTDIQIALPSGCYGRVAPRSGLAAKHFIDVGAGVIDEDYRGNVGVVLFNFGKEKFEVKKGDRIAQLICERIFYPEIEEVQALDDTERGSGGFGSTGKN
Summary of the method: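 Human enzyme expressed in IPTG-induced E. coli BL21(DE3) and purified like the parasite enzyme (phosphocellulose, then gel filtration, ≥96% pure). Hydrolysis after rapid mixing was read as proton release using a cresol red/bicine indicator pair (pH 8, 573 nm), with absorbance change kept within 0.1 units. Vmax and KMapp were fitted to the integrated Michaelis–Menten equation.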

L6 = assay: Cytotoxicity against rat L6 cells after 72 hrs by Alamar Blue assay; assay type: cell-based; details: L6, 72 h
Summary of the method: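 Rat skeletal myoblast L6 line, with podophyllotoxin as control. EC50 is the mean of two independent assays.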

Plasmodium falciparum = assay: Antiparasitic activity against chloroquine/pyrimethamine-resistant Plasmodium falciparum K1 infected in erythrocytes assessed as parasite growth inhibition after 48 hrs by [3H]-hypoxanthine incorporation assay; assay type: functional, organism-based
[3] = Inhibition of recombinant Plasmodium falciparum dUTPase expressed in Escherichia coli BL21 (DE3) using dUTP as substrate by spectrophotometric analysis
Summary of the method: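 Recombinant enzyme from IPTG-induced E. coli BL21(DE3), purified by phosphocellulose and gel filtration to ≥96% purity, stored in 10 mM bicine/5 mM MgCl2 pH 8. Stopped-flow mixing of 30 nM PfdUTPase with 50 µM dUTP, 5 mM MgCl2, 1 mg/mL BSA and 100 mM KCl. Proton release tracked with cresol red/bicine (pH 8) at 573 nm. Vmax and KMapp fitted by integrated Michaelis–Menten equation.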

[4] = Selectivity index, ratio of Ki for human dUTPase to Ki for recombinant Plasmodium falciparum dUTPase

Row | SMILES | selectivity ratio [1] | Ki [2] | EC50 (L6) | EC50 (Plasmodium falciparum) | Ki [3] | Ratio Ki [4]
1 | O=c1ccn(CCCCCCNC(c2ccccc2)(c2ccccc2)c2ccccc2)c(=O)[nH]1 | 36 |  |  |  |  | 
2 | O=C(NCCCn1ccc(=O)[nH]c1=O)C(c1ccccc1)(c1ccccc1)c1ccccc1 |  | 1000 µM |  |  |  | 
3 | O=c1ccn(CCCCOC(c2ccccc2)c2ccccc2)c(=O)[nH]1 | 7 | 49 µM | 104 µM | 14 µM | 0.5 µM | 
4 | O=c1ccn(CCCOC(c2ccccc2)(c2ccccc2)c2ccccc2)c(=O)[nH]1 | 5 |  |  |  |  | 
5 | O=c1ccn(CCCNC(c2ccccc2)c2ccccc2)c(=O)[nH]1 | 49 | 10 µM | 269 µM | 5.5 µM | 5.7 µM | 
6 | O=c1ccn([C@H]2C[C@H](O)[C@@H](CNC(c3ccccc3)(c3ccccc3)c3ccccc3)O2)c(=O)[nH]1 |  |  |  |  | 0.2 µM | 
7 | O=C(NCCCO)C(c1ccccc1)(c1ccccc1)c1ccccc1 |  |  |  |  |  | 1
8 | O=C(CCCn1ccc(=O)[nH]c1=O)NC(c1ccccc1)c1ccccc1 |  | 1000 µM |  |  |  | 
9 | O=c1ccn(CCCCNC(c2ccccc2)(c2ccccc2)c2ccccc2)c(=O)[nH]1 | 9 |  |  |  |  | 
10 | O=c1ccn(CCCCCCOC(c2ccccc2)(c2ccccc2)c2ccccc2)c(=O)[nH]1 | 19 |  |  |  |  | 
11 | O=c1ccn([C@H]2C[C@H](O)[C@@H](CNC(c3ccccc3)c3ccccc3)O2)c(=O)[nH]1 | > 20 | > 100 µM | > 229 µM | 12 µM | 0.2 µM | 
12 | O=C(O)CCCn1ccc(=O)[nH]c1=O |  | 1000 µM |  |  | > 100 µM | 400
13 | O=C(c1ccccc1)n1c(=O)ccn(CCCNC(=O)C(c2ccccc2)(c2ccccc2)c2ccccc2)c1=O |  | 1000 µM |  |  | > 100 µM | 56
14 | O=c1ccn(CCCCNC(c2ccccc2)c2ccccc2)c(=O)[nH]1 | 38 | 63 µM | 99 µM | 2.6 µM | 5.7 µM | 
15 | O=C(CCCn1ccc(=O)[nH]c1=O)NC(c1ccccc1)(c1ccccc1)c1ccccc1 |  | 1000 µM |  |  |  | 
16 | O=C(NCCCO)C(c1ccccc1)c1ccccc1 |  | 1000 µM |  |  | > 100 µM | 13

Source: ChEMBL document CHEMBL2417361, “Investigation of acyclic uridine amide and 5'-amido nucleoside analogues as potential inhibitors of the Plasmodium falciparum dUTPase” (Bioorg Med Chem, 2013)
